# ChEMBL document CHEMBL3351841, “Differential modes of peptide binding onto replicative sliding clamps from various bacterial origins” (J Med Chem, 2014)
# Where a SMILES comes first, the peptide text is derived from it. [ ]: non-standard residue; d: D form. Phe(3,4-Cl2) = N[C@@H](Cc1ccc(Cl)c(Cl)c1)C(=O)O; Cha = N[C@@H](CC1CCCCC1)C(=O)O
# Tests used:
# [1] = Binding affinity to Staphylococcus aureus DNA sliding clamp protein expressed in Escherichia coli BL21(DE3) pLys at 30 degC by ITC assay
# Summary of the method: (§1)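 ITC at 30 °C. Peptide (200–600 μM) was injected stepwise (2 μL) into clamp solution (20–60 μM), with peptide/SC ratio 10, in Hepes 10 mM pH 7.4, NaCl 0.15 M, EDTA 3 mM. Peptide-into-buffer controls were subtracted, and N, KD, ΔH and ΔS were derived. Performed at least twice.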
# [2] = Binding affinity to Escherichia coli DNA sliding clamp protein expressed in Escherichia coli BL21(DE3) pLys by SPR assay
# Summary of the method: (§2)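 Competition SPR at 25 °C in Hepes 10 mM pH 7.4, 0.15 M NaCl, 3 mM EDTA. Clamp (0.25 μM) was preincubated with challenger peptide (1.5 nM to 100 μM), then injected over a chip carrying immobilized P1 peptide (Pol IV C-terminal heptamer). IC50 was taken from inhibition of clamp/P1 binding.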
# [3] = Binding affinity to Bacillus subtilis DNA sliding clamp protein expressed in Escherichia coli BL21(DE3) pLys at 25 degC by ITC assay
# Summary of the method: (§3)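 iTC200 calorimetry at 25 °C. Peptide (200–600 μM) was titrated in 2 μL injections into clamp (20–60 μM), with peptide/SC ratio 10, in 10 mM Hepes pH 7.4, 0.15 M NaCl, 3 mM EDTA. Data were corrected against peptide-into-buffer controls and fit for N, KD, ΔH and ΔS. At least two experiments.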
# [4] = Binding affinity to Escherichia coli DNA sliding clamp protein expressed in Escherichia coli BL21(DE3) pLys at 30 degC by ITC assay; summary of the method: as §1
# [5] = Binding affinity to Staphylococcus aureus DNA sliding clamp protein expressed in Escherichia coli BL21(DE3) pLys by SPR assay; summary of the method: as §2
# [6] = Binding affinity to Bacillus subtilis DNA sliding clamp protein expressed in Escherichia coli BL21(DE3) pLys by SPR assay; summary of the method: as §2
# [7] = Binding affinity to Bacillus subtilis DNA sliding clamp protein expressed in Escherichia coli BL21(DE3) pLys at 30 degC by ITC assay; summary of the method: as §1
# [8] = Binding affinity to Escherichia coli DNA sliding clamp protein expressed in Escherichia coli BL21(DE3) pLys at 25 degC by ITC assay; summary of the method: as §3
# [9] = Binding affinity to Pseudomonas aeruginosa DNA sliding clamp protein expressed in Escherichia coli BL21(DE3) pLys at 30 degC by ITC assay; summary of the method: as §1
# [10] = Binding affinity to Pseudomonas aeruginosa DNA sliding clamp protein expressed in Escherichia coli BL21(DE3) pLys at 25 degC by ITC assay
# Summary of the method: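 His-tagged P. aeruginosa (PAO1) dnaN clamp from pET-15b, IPTG 0.1 mM at 28 °C overnight; Ni-NTA then MonoQ purified, ultracentrifuged. Peptide (200–600 μM) titrated in 2 μL injections into clamp (20–60 μM), peptide/clamp ratio 10, in 10 mM Hepes pH 7.4, 0.15 M NaCl, 3 mM EDTA. Heat of peptide into buffer subtracted; KD, N, ΔH, ΔS fitted; at least two runs.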
# [11] = Binding affinity to Pseudomonas aeruginosa DNA sliding clamp protein expressed in Escherichia coli BL21(DE3) pLys by SPR assay; summary of the method: as §2
# [12] = Binding affinity to Mycobacterium tuberculosis DNA sliding clamp protein expressed in Escherichia coli BL21(DE3) pLys at 25 degC by ITC assay
# Summary of the method: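 ITC at 25 °C. Peptide (200−600 μM) titrated in 2 μL injections into clamp (20−60 μM) at a peptide/clamp ratio of 10, in 10 mM Hepes pH 7.4, 0.15 M NaCl, 3 mM EDTA. Corrected using peptide-into-buffer controls. N, KD, ΔH and ΔS fitted; at least two experiments.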
# [13] = Binding affinity to Mycobacterium tuberculosis DNA sliding clamp protein expressed in Escherichia coli BL21(DE3) pLys by SPR assay
# Summary of the method: (§4)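 SPR competition at 25 °C in Hepes 10 mM pH 7.4, 0.15 M NaCl, 3 mM EDTA. Clamp (0.25 μM) preincubated with challenger peptide (1.5 nM to 100 μM), then injected over a chip loaded with P1 peptide. IC50 taken from inhibition of clamp/P1 binding; at least three independent experiments.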
# [14] = Binding affinity to Bacillus subtilis DNA sliding clamp protein expressed in Escherichia coli BL21(DE3) pLys at 25 degC by SPR assay; summary of the method: as §2
# [15] = Binding affinity to Pseudomonas aeruginosa DNA sliding clamp protein expressed in Escherichia coli BL21(DE3) pLys at 25 degC by SPR assay; summary of the method: as §2
# [16] = system: Escherichia coli; assay: Binding affinity to Escherichia coli DNA sliding clamp protein expressed in Escherichia coli BL21(DE3) pLys assessed as association constant at 25 degC by SPR assay
# Summary of the method: (§5)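 Biacore SPR at 25 °C in 10 mM Hepes pH 7.4, 0.15 M NaCl, 3 mM EDTA. The E. coli Pol IV C-terminal heptamer (P1) was immobilized, and the clamp (Ni-NTA then MonoQ purified) was injected at 0.125–2 μM at 50 μL/min. After background subtraction, data were fit to a 1:1 Langmuir model to give KA.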
# [17] = Binding affinity to Staphylococcus aureus DNA sliding clamp protein expressed in Escherichia coli BL21(DE3) pLys at 25 degC by SPR assay; summary of the method: as §2
# [18] = system: Staphylococcus aureus; assay: Binding affinity to Staphylococcus aureus DNA sliding clamp protein expressed in Escherichia coli BL21(DE3) pLys assessed as association constant at 25 degC by SPR assay; summary of the method: as §5
# [19] = system: Mycobacterium tuberculosis; assay: Binding affinity to Mycobacterium tuberculosis DNA sliding clamp protein expressed in Escherichia coli BL21(DE3) pLys assessed as association constant at 25 degC by SPR assay
# Summary of the method: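 Direct SPR binding at 25 °C in 10 mM Hepes pH 7.4, 0.15 M NaCl, 3 mM EDTA. Ni-NTA/MonoQ-purified clamp (0.125−2 μM) injected at 50 μL/min over immobilized P1, the E. coli Pol IV C-terminal heptamer. Background subtracted; 1:1 Langmuir fit gives KA.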
# [20] = Binding affinity to Escherichia coli DNA sliding clamp protein expressed in Escherichia coli BL21(DE3) pLys at 25 degC by SPR assay; summary of the method: as §2
# [21] = system: Bacillus subtilis; assay: Binding affinity to Bacillus subtilis DNA sliding clamp protein expressed in Escherichia coli BL21(DE3) pLys assessed as association constant at 25 degC by SPR assay; summary of the method: as §5
# [22] = Binding affinity to Mycobacterium tuberculosis DNA sliding clamp protein expressed in Escherichia coli BL21(DE3) pLys at 25 degC by SPR assay; summary of the method: as §4
# [23] = system: Pseudomonas aeruginosa; assay: Binding affinity to Pseudomonas aeruginosa DNA sliding clamp protein expressed in Escherichia coli BL21(DE3) pLys assessed as association constant at 25 degC by SPR assay; summary of the method: as §5
compound,measurement,setting,value
CC(=O)N[C@@H](CCC(N)=O)C(=O)N[C@@H](CC1CCCCC1)C(=O)N[C@@H](CC(=O)O)C(=O)N[C@@H](CC(C)C)C(=O)N[C@@H](Cc1ccccc1)C(=O)O (Ac-Q[Cha]DLF-OH),Kd,[1],29 µM
same,IC50,[2],0.17 µM
same,Kd,[3],12.3 µM
same,Kd,[4],1 µM
same,IC50,[5]; read-out: IC50,1.54 µM
same,IC50,[6]; read-out: IC50,2.1 µM
same,Kd,[7],8.2 µM
same,Kd,[8],0.23 µM
same,Kd,[9],0.64 µM
"CC(=O)N[C@@H](CCC(N)=O)C(=O)N[C@@H](CC1CCCCC1)C(=O)N[C@@H](CC(=O)O)C(=O)N[C@@H](CC(C)C)C(=O)N[C@@H](Cc1ccc(Cl)c(Cl)c1)C(=O)O (Ac-Q[Cha]DL[Phe(3,4-Cl2)]-OH)",IC50,[2],0.08 µM
same,Kd,[10],0.099 µM
same,IC50,[11],0.14 µM
same,IC50,[5],Not Active
same,IC50,[6],Not Active
same,Kd,[12],0.75 µM
same,Kd,[8],0.05 µM
same,IC50,[13],0.85 µM
H-RQLVLGL-OH,Kd,[14],0.29 µM
same,Kd,[15],0.58 µM
same,KA,[16],4.2 ×10⁶ /M
same,Kd,[17],0.25 µM
same,KA,[18],4.1 ×10⁶ /M
same,KA,[19],4.6 ×10⁶ /M
same,Kd,[20],0.23 µM
same,KA,[21],3.5 ×10⁶ /M
same,Kd,[22],0.24 µM
same,KA,[23],1.7 ×10⁶ /M
